Calls of active or inactive are those of the source. The rule behind the calls is not given here.
Assays:
KYSE-410 [1] = assay: Inhibition of colony formation in human KYSE410 cells at 0.4 to 30 uM after 7 days by crystal violet staining based assay; format: functional, cell-based
Method in brief: (§1)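 Seeding at 250 cells/well in 96-well plates, attached 24 h, then serial compound dilutions added at 37 °C. Culture continued 7 days until colonies formed. Colonies washed, stained with 2% crystal violet for 1 h, then rinsed thoroughly with water.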

KYSE-70 cell line [2] = assay: Inhibition of colony formation in human KYSE-70 cells at 0.4 to 30 uM after 7 days by crystal violet staining based assay; format: functional, cell-based; method in brief: as §1
KYSE-410 [3] = assay: Antiproliferative activity against human KYSE410 cells after 72 hrs by MTT assay; format: functional, cell-based; conditions: KYSE-410, 72 h
Method in brief: (§2)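 Cells grown as monolayers at 37 °C, 5% CO2, mycoplasma-checked, in exponential phase. Cells seeded in 96-well plates, 24 h attachment, then compound added for 72 h. MTT 0.3 mg/mL for 3 h at 37 °C, DMSO solubilization, absorbance at 570 nm. Inhibition = (1 − A/C) × 100%. IC50 from log(concentration) vs % inhibition plot; triplicate wells, SD from ≥3 independent experiments.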

KYSE-70 cell line [4] = assay: Antiproliferative activity against human KYSE-70 cells after 72 hrs by MTT assay; format: functional, cell-based; conditions: KYSE-70, 72 h; method in brief: as §2
KYSE-410 [5] = assay: Induction of autophagy in human KYSE410 cells assessed as increase in LC3B level at 10 to 50 uM after 24 hrs by Western blot analysis; format: functional, cell-based
Method in brief: (§3)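 Cells treated 24 h at indicated concentrations, with bafilomycin for induced-LC3B readouts. Lysis in RIPA with protease inhibitors, BCA protein assay, samples heated 5 min at 100 °C. Equal protein run on 15% SDS-PAGE, transferred to PVDF. Anti-LC3B primary overnight at 4 °C, GAPDH as loading control, anti-rabbit secondary, TBST washes.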

KYSE-410 [6] = assay: Cell cycle arrest in human KYSE410 cells assessed as accumulation at G1 phase at 5 uM after 24 to 48 hrs by propidium iodide staining based flow cytometry (reference value: 65.4%); format: functional
OVCAR-8 = assay: Antiproliferative activity against human OVCAR8 cells after 72 hrs by MTT assay; format: functional, cell-based; conditions: OVCAR-8, 72 h; method in brief: as §2
MIA PaCa-2 [7] = assay: Inhibition of autophagy in human MIAPaCa2 cells assessed as decrease in bafilomycin-induced LC3B level at 1 to 10 uM after 24 hrs by Western blot analysis; format: functional, cell-based; method in brief: as §3
KYSE-410 [8] = assay: Cell cycle arrest in human KYSE410 cells assessed as accumulation at S phase at 1 uM after 24 to 48 hrs by propidium iodide staining based flow cytometry (reference value: 22.3%); format: functional
KYSE-410 [9] = assay: Cell cycle arrest in human KYSE410 cells assessed as accumulation at G1 phase at 1 uM after 24 to 48 hrs by propidium iodide staining based flow cytometry (reference value: 65.4%); format: functional
KYSE-410 [10] = assay: Cell cycle arrest in human KYSE410 cells assessed as accumulation at G2 phase at 1 uM after 24 to 48 hrs by propidium iodide staining based flow cytometry (reference value: 12.2%); format: functional
SK-OV-3 = assay: Antiproliferative activity against human SKOV3 cells after 72 hrs by MTT assay; format: functional, cell-based; conditions: SK-OV-3, 72 h; method in brief: as §2
KYSE-410 [11] = assay: Inhibition of autophagy in human KYSE410 cells assessed as decrease in bafilomycin-induced LC3B level at 10 uM treated at 1 hr post proteasome inhibitor MG132 treatment measured after 24 hrs by Western blot analysis; format: functional, cell-based
Method in brief: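 KYSE410 cells pretreated 1 h with 10 µM MG132 (proteasome inhibitor), then compound at 10 µM for 24 h. Lysis in RIPA with protease inhibitors, BCA quantification, equal protein on 15% SDS-PAGE, PVDF transfer. Anti-LC3B overnight at 4 °C, anti-rabbit secondary, GAPDH as loading reference.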

KYSE-410 [12] = assay: Cell cycle arrest in human KYSE410 cells assessed as accumulation at G2 phase at 5 uM after 24 to 48 hrs by propidium iodide staining based flow cytometry (reference value: 12.2%); format: functional
KYSE-410 [13] = assay: Cell cycle arrest in human KYSE410 cells assessed as accumulation at S phase at 5 uM after 24 to 48 hrs by propidium iodide staining based flow cytometry (reference value: 22.3%); format: functional
KYSE-410 [14] = assay: Inhibition of colony formation in human KYSE410 cells at >3 uM after 7 days by crystal violet staining based assay; format: functional, cell-based; method in brief: as §1
KYSE-70 cell line [15] = assay: Inhibition of colony formation in human KYSE-70 cells at >3 uM after 7 days by crystal violet staining based assay; format: functional, cell-based; method in brief: as §1
KYSE-410 [16] = assay: Inhibition of autophagy in human KYSE410 cells assessed as decrease in bafilomycin-induced LC3B level at 1 to 10 uM after 24 hrs by Western blot analysis; format: functional, cell-based; method in brief: as §3
KYSE-410 [17] = assay: Inhibition of autophagy in human KYSE410 cells assessed as decrease in bafilomycin-induced LC3B level after 24 hrs by Western blot analysis; format: functional, cell-based; method in brief: as §3
MIA PaCa-2 [18] = assay: Antiproliferative activity against human MIAPaCa2 cells after 72 hrs by MTT assay; format: functional, cell-based; conditions: MIA PaCa-2, 72 h; method in brief: as §2

CC(C)(C)c1ccc(NC(=O)c2cc(=O)[nH]c3cc(Br)ccc23)cc1
inhibition (KYSE-410 [1]): inactive
inhibition (KYSE-70 cell line [2]): inactive
IC50 (KYSE-410 [3]): > 20 µM
IC50 (KYSE-70 cell line [4]): > 20 µM

CCN(CC)CCCC(C)Nc1ccc2c(C(=O)Nc3cccc(F)c3)cc(=O)[nH]c2c1 (centres undefined)
IC50 (KYSE-410 [3]): > 20 µM
IC50 (KYSE-70 cell line [4]): > 20 µM
Activity (KYSE-410 [5]): Active

O=C(Nc1cc(F)cc(F)c1)c1cc(=O)[nH]c2cc(Br)ccc12
Activity (KYSE-410 [6]): 57.2%
IC50 (OVCAR-8): 12.1 µM
inhibition (MIA PaCa-2 [7]): Active
Activity (KYSE-410 [8]): 21.2%
Activity (KYSE-410 [9]): 64.2%
Activity (KYSE-410 [10]): 14.6%
IC50 (KYSE-410 [3]): 11.2 µM
IC50 (SK-OV-3): 10.8 µM
inhibition (KYSE-410 [11]): inactive
Activity (KYSE-410 [12]): 19.8%
IC50 (KYSE-70 cell line [4]): 10.7 µM
Activity (KYSE-410 [13]): 23%
inhibition (KYSE-410 [14]): Active
inhibition (KYSE-70 cell line [15]): Active
inhibition (KYSE-410 [16]): Active
inhibition (KYSE-410 [17]): Dose-dependent effect
IC50 (MIA PaCa-2 [18]): 7.8 µM

O=C(Nc1cccc(F)c1)c1cc(=O)[nH]c2cc(-c3ccc(F)cc3)ccc12
IC50 (OVCAR-8): 22.3 µM
IC50 (KYSE-410 [3]): 10.3 µM
IC50 (SK-OV-3): 16.6 µM
IC50 (KYSE-70 cell line [4]): 3.3 µM
IC50 (MIA PaCa-2 [18]): 19.3 µM

CCN(CC)CCCC(C)Nc1ccnc2cc(Cl)ccc12 (centres undefined) [CHLOROQUINE]
Activity (KYSE-410 [6]): 64.3%
Activity (KYSE-410 [8]): 20.7%
Activity (KYSE-410 [9]): 65.6%
Activity (KYSE-410 [10]): 13.7%
Activity (KYSE-410 [12]): 11.3%
Activity (KYSE-410 [13]): 24.4%

O=C(Nc1cccc(F)c1)c1cc(=O)[nH]c2cc(C3=CCOCC3)ccc12
IC50 (OVCAR-8): 21.8 µM
IC50 (KYSE-410 [3]): 12.1 µM
IC50 (SK-OV-3): 13.3 µM
IC50 (KYSE-70 cell line [4]): 10.5 µM
IC50 (MIA PaCa-2 [18]): 8.8 µM

O=C(Nc1cccc(F)c1)c1cc(=O)[nH]c2cc(Br)ccc12
Activity (KYSE-410 [6]): 53.6%
IC50 (OVCAR-8): 5.8 µM
inhibition (MIA PaCa-2 [7]): Active
Activity (KYSE-410 [8]): 25.1%
Activity (KYSE-410 [9]): 61.9%
Activity (KYSE-410 [10]): 13%
IC50 (KYSE-410 [3]): 7.3 µM
IC50 (SK-OV-3): 10.6 µM
Activity (KYSE-410 [12]): 22.4%
IC50 (KYSE-70 cell line [4]): 8.9 µM
Activity (KYSE-410 [13]): 24%
inhibition (KYSE-410 [16]): Active
IC50 (MIA PaCa-2 [18]): 7.5 µM

COc1ccc(NC(=O)c2cc(=O)[nH]c3cc(Br)ccc23)cc1
IC50 (KYSE-410 [3]): > 20 µM
IC50 (KYSE-70 cell line [4]): > 20 µM

O=C(Nc1cccc(F)c1)c1cc(=O)[nH]c2cc(-c3ccsc3)ccc12
Activity (KYSE-410 [6]): 22.6%
IC50 (OVCAR-8): 13.4 µM
Activity (KYSE-410 [8]): 21.7%
Activity (KYSE-410 [9]): 63.6%
Activity (KYSE-410 [10]): 14.7%
IC50 (KYSE-410 [3]): 4.3 µM
IC50 (SK-OV-3): 6.7 µM
Activity (KYSE-410 [12]): 54.9%
IC50 (KYSE-70 cell line [4]): 5.1 µM
Activity (KYSE-410 [13]): 22.4%
IC50 (MIA PaCa-2 [18]): 4.5 µM

O=C(Nc1ccc(F)cc1)c1ccnc2cc(Br)ccc12
IC50 (KYSE-410 [3]): > 20 µM
IC50 (KYSE-70 cell line [4]): > 20 µM

CC(=O)c1ccc(-c2ccc3c(C(=O)Nc4cccc(F)c4)cc(=O)[nH]c3c2)cc1
IC50 (KYSE-410 [3]): > 20 µM
IC50 (KYSE-70 cell line [4]): > 20 µM

COc1ccc(-c2ccc3c(C(=O)Nc4cccc(F)c4)cc(=O)[nH]c3c2)cc1
IC50 (KYSE-410 [3]): 18 µM
IC50 (KYSE-70 cell line [4]): > 20 µM

COc1ccccc1NC(=O)c1ccnc2cc(Br)ccc12
IC50 (KYSE-410 [3]): > 20 µM
IC50 (KYSE-70 cell line [4]): > 20 µM

O=C(Nc1cccc(F)c1)c1cc(=O)[nH]c2cc(-c3cccc(F)c3)ccc12
IC50 (KYSE-410 [3]): 10.9 µM
IC50 (KYSE-70 cell line [4]): 12 µM

O=C(c1cc(=O)[nH]c2cc(Br)ccc12)N1CCCCC1
IC50 (KYSE-410 [3]): > 20 µM
IC50 (KYSE-70 cell line [4]): > 20 µM

O=C(Nc1cccc(F)c1)c1cc(=O)[nH]c2cc(-c3ccncc3)ccc12
IC50 (KYSE-410 [3]): > 20 µM
IC50 (KYSE-70 cell line [4]): > 20 µM

Nc1ccc(-c2ccc3c(C(=O)Nc4cccc(F)c4)cc(=O)[nH]c3c2)cc1
IC50 (KYSE-410 [3]): > 20 µM
IC50 (KYSE-70 cell line [4]): > 20 µM

O=C(Nc1cccc(F)c1)c1cc(=O)[nH]c2cc(-c3ccc(F)nc3)ccc12
IC50 (KYSE-410 [3]): > 20 µM
IC50 (KYSE-70 cell line [4]): > 20 µM

O=C(Nc1cccc(F)c1)c1cc(=O)[nH]c2cc(-c3ccccc3F)ccc12
IC50 (KYSE-410 [3]): > 20 µM
IC50 (KYSE-70 cell line [4]): > 20 µM

COc1ccc(OC)c(NC(=O)c2cc(=O)[nH]c3cc(Br)ccc23)c1
IC50 (KYSE-410 [3]): > 20 µM
IC50 (KYSE-70 cell line [4]): > 20 µM

CCN(CC)CCCC(C)Nc1ccc(NC(=O)c2cc(=O)[nH]c3cc(F)ccc23)cc1F (centres undefined)
IC50 (KYSE-410 [3]): > 20 µM
IC50 (KYSE-70 cell line [4]): > 20 µM
Activity (KYSE-410 [5]): Active

O=C(Nc1ccc(F)cc1)c1cc(=O)[nH]c2cc(Br)ccc12
IC50 (KYSE-410 [3]): > 20 µM
IC50 (KYSE-70 cell line [4]): > 20 µM

COc1ccccc1NC(=O)c1cc(=O)[nH]c2cc(Br)ccc12
IC50 (KYSE-410 [3]): > 20 µM
IC50 (KYSE-70 cell line [4]): > 20 µM

O=C(Nc1cccc(F)c1)c1cc(=O)[nH]c2cc(-c3ccccc3)ccc12
IC50 (KYSE-410 [3]): > 20 µM
IC50 (KYSE-70 cell line [4]): > 20 µM

Cc1ccc(-c2ccc3c(C(=O)Nc4cccc(F)c4)cc(=O)[nH]c3c2)cc1
IC50 (KYSE-410 [3]): > 20 µM
IC50 (KYSE-70 cell line [4]): > 20 µM

O=C(Nc1ccc(Cl)cc1)c1ccnc2cc(Br)ccc12
IC50 (KYSE-410 [3]): > 20 µM
IC50 (KYSE-70 cell line [4]): > 20 µM

O=C(Nc1ccccn1)c1cc(=O)[nH]c2cc(Br)ccc12
Activity (KYSE-410 [6]): 62.1%
IC50 (OVCAR-8): > 20 µM
Activity (KYSE-410 [8]): 18.5%
Activity (KYSE-410 [9]): 70.8%
Activity (KYSE-410 [10]): 10.8%
IC50 (KYSE-410 [3]): 9.8 µM
IC50 (SK-OV-3): > 20 µM
Activity (KYSE-410 [12]): 18.5%
IC50 (KYSE-70 cell line [4]): 11 µM
Activity (KYSE-410 [13]): 19.5%
IC50 (MIA PaCa-2 [18]): 21.3 µM

O=C(Nc1cc(F)cc(F)c1)c1cc(=O)[nH]c2c(O)cccc12
IC50 (KYSE-410 [3]): > 20 µM
IC50 (KYSE-70 cell line [4]): > 20 µM

— ChEMBL document CHEMBL4152308, “Synthesis and biological evaluation of novel 2-oxo-1,2-dihydroquinoline-4-carboxamide derivatives for the treatment of esophageal squamous cell carcinoma” (Eur J Med Chem, 2018)
